Measured values gathered from unrelated publications.
Compare with care: the assays were run in different laboratories.
Medium: plasma

`CC(C)(Sc1ccncc1-c1ccc(C#N)c2ccccc12)C(=O)O` has an AUC(0-inf) of 415 ng·h/mL (male human; oral, 20 mg, single dose, fed, healthy volunteers).
With `O=C(Nc1c(Cl)cncc1Cl)c1ccc(OC(F)F)c(OCC2CC2)c1` the AUC(0-inf) was 33.8 ng·h/mL (human; oral, 0.25 mg, single dose, fasted).
The AUC(0-inf) of `CC(C)n1cc(C#N)c2cc(-n3cc(C(=O)O)cn3)ccc21` is reported as 1770 ng·h/mL (human; oral, 10 mg, single dose, fasted, healthy volunteers).
With `C[C@@]1(c2cc(NC(=O)c3ccc(C#N)cn3)ccc2F)C=CSC(N)=N1` the AUC(0-inf) was 8950 ng·h/mL (human; oral, 90 mg, single dose).
`CCCOc1ccc([C@H]2CNC(=O)N2c2ccc3[nH]cnc3c2)cc1` gave an AUC(0-inf) of 2330 ng·h/mL (human; oral, 200 mg, single dose, fasted, healthy volunteers).
For `CC(C)(O)c1ccccc1-c1ccc2[nH]c(/C=C/c3ccc(C(F)(F)F)cc3)nc2c1`, the AUC(0-inf) was 7820 ng·h/mL (male human; oral, 50 mg, single dose, fasted, healthy volunteers).
`O=C(/C=C/c1cccc(S(=O)(=O)Nc2ccccc2)c1)NO` has an AUC(0-inf) of 55200 ng·h/mL (human; intravenous, 1800 mg/m², patients).
The AUC(0-inf) of `CO[C@H]1CC[C@H](N2C(=O)CNc3ncc(-c4ccc(C(C)(C)O)nc4)nc32)CC1` is reported as 1230 ng·h/mL (human; oral, 30 mg, patients).
For `CN(C)CCCNC(=O)/C(=C/CCCCC(=O)NO)COc1cccc2ccccc12`, the AUC(0-inf) was 72600 ng·h/mL (human; intravenous, 312.5 mg/m², single dose).
With `Cn1cc(-c2ccc(S(=O)(=O)[C@@H]3C[C@@H](C(=O)NC4(C#N)CC4)N(C(=O)C4(C(F)(F)F)CC4)C3)c(C(F)(F)F)c2)cn1` the AUC(0-inf) was 44.9 ng·h/mL (human; oral, 1 mg, single dose, fasted, healthy volunteers).
With `CCc1nc2c(C)cc(N3CCN(CC(=O)N4CC(O)C4)CC3)cn2c1N(C)c1nc(-c2ccc(F)cc2)c(C#N)s1` the AUC(0-inf) was 36600 ng·h/mL (human; oral, 600 mg, single dose, fasted, healthy volunteers).
`COc1ccc([C@@H]2CN(C(=O)[C@@H](O)CO)C[C@@]2(C)[C@@H](C)O)cc1OC1CN(c2ccc(C)cn2)C1` has an AUC(0-inf) of 9000 ng·h/mL (human; oral, 40 mg, single dose, healthy volunteers).
